Active and inactive are the calls of the source.
Tests used:
MCF7 [1] = experiment: Growth inhibition of human MCF7 cells by MTT assay; format: functional
In short: (§1)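 Cells grown in RPMI 1640 with 10% FBS, plated at 2500 cells/well, treated across a dose range; growth read by MTT. GI50 taken from dose–response curves by nonlinear regression, at least three independent experiments.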

MDA-MB-231 [2] = experiment: Growth inhibition of human MDA-MB-231 cells by MTT assay; format: functional; in short: as §1
MDA-MB-468 [3] = experiment: Growth inhibition of human MDA-MB-468 cells by MTT assay; format: functional; in short: as §1
[4] = Growth inhibition of human SKBR3 cells by MTT assay; format: functional; settings: SK-BR-3; in short: as §1
LNCaP [5] = experiment: Growth inhibition of human LNCAP cells by MTT assay; format: functional; in short: as §1
[6] = Growth inhibition of human CWR22Rv1 cells by MTT assay; format: functional, CWR22R; settings: 22Rv1; in short: as §1
[7] = Growth inhibition of human PC3 cells by MTT assay; format: functional; settings: PC-3; in short: as §1
MCF7 [8] = experiment: Reduction in Mnk1 protein expression in human MCF7 cells at 0.63 uM to 20 uM after 24 hrs by SDS-PAGE and Western blotting method; format: functional, cell-based
In short: (§2)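 Breast cancer cells in RPMI 1640 with 10% FBS treated 24 h at indicated concentrations, DMSO vehicle control; equal protein loaded on SDS–PAGE and immunoblotted for Mnk1, Mnk2, peIF4E, eIF4E and cleaved PARP; blots reprobed for GAPDH as loading control.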

MCF7 [9] = experiment: Reduction in Mnk2 protein expression in human MCF7 cells at 0.63 uM to 20 uM after 24 hrs by SDS-PAGE and Western blotting method; format: functional, cell-based; in short: as §2
MCF7 [10] = experiment: Reduction in peIF4E protein expression in human MCF7 cells at 0.63 uM to 20 uM after 24 hrs by SDS-PAGE and Western blotting method; format: functional, cell-based
In short: (§3)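 MCF-7, MDA-MB-231 and MDA-MB-468 cells, kept in RPMI 1640 with 10% FBS, were exposed for 24 h to a range of concentrations, with DMSO vehicle controls. Equal protein from lysates was separated by SDS–PAGE and probed for Mnk1, Mnk2, peIF4E, eIF4E and cPARP. GAPDH reprobing served as loading control.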

MDA-MB-231 [11] = experiment: Reduction in Mnk1 protein expression in human MDA-MB-231 cells at 0.63 uM to 20 uM after 24 hrs by SDS-PAGE and Western blotting method; format: functional, cell-based; in short: as §2
MDA-MB-231 [12] = experiment: Reduction in Mnk2 protein expression in human MDA-MB-231 cells at 0.63 uM to 20 uM after 24 hrs by SDS-PAGE and Western blotting method; format: functional, cell-based; in short: as §2
MDA-MB-231 [13] = experiment: Reduction in peIF4E protein expression in human MDA-MB-231 cells at 0.63 uM to 20 uM after 24 hrs by SDS-PAGE and Western blotting method; format: functional, cell-based; in short: as §3
MDA-MB-468 [14] = experiment: Reduction in Mnk1 protein expression in human MDA-MB-468 cells at 0.63 uM to 20 uM after 24 hrs by SDS-PAGE and Western blotting method; format: functional, cell-based; in short: as §2
MDA-MB-468 [15] = experiment: Reduction in Mnk2 protein expression in human MDA-MB-468 cells at 0.63 uM to 20 uM after 24 hrs by SDS-PAGE and Western blotting method; format: functional, cell-based; in short: as §2
MDA-MB-468 [16] = experiment: Reduction in peIF4E protein expression in human MDA-MB-468 cells at 0.63 uM to 20 uM after 24 hrs by SDS-PAGE and Western blotting method; format: functional, cell-based; in short: as §3
MDA-MB-468 [17] = experiment: Effect on total eIF4E protein expression in human MDA-MB-468 cells at 0.63 uM to 20 uM after 24 hrs by SDS-PAGE and Western blotting method; format: functional, cell-based; in short: as §2
MDA-MB-231 [18] = experiment: Effect on total eIF4E protein expression in human MDA-MB-231 cells at 0.63 uM to 20 uM after 24 hrs by SDS-PAGE and Western blotting method; format: functional, cell-based; in short: as §2
MCF7 [19] = experiment: Effect on total eIF4E protein expression in human MCF7 cells at 0.63 uM to 20 uM after 24 hrs by SDS-PAGE and Western blotting method; format: functional, cell-based; in short: as §2
MDA-MB-468 [20] = experiment: Induction of apoptosis in human MDA-MB-468 cells assessed as increase in c-PARP formation at 0.63 uM to 20 uM after 24 hrs by SDS-PAGE and Western blotting method; format: functional, cell-based; in short: as §2
MCF7 [21] = experiment: Induction of apoptosis in human MCF7 cells assessed as increase in c-PARP formation at 0.63 uM to 20 uM after 24 hrs by SDS-PAGE and Western blotting method; format: functional, cell-based; in short: as §2
MDA-MB-231 [22] = experiment: Induction of apoptosis in human MDA-MB-231 cells assessed as increase in c-PARP formation at 0.63 uM to 20 uM after 24 hrs by SDS-PAGE and Western blotting method; format: functional, cell-based; in short: as §2
LNCaP [23] = experiment: Reduction in fAR protein expression in human LNCAP cells at 0.6 uM to 20 uM after 24 hrs by SDS-PAGE and Western blotting method; format: functional, cell-based
In short: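 LNCaP cells were treated for 24 h across 0.6–20 μM, with vehicle (DMSO) controls. Equal protein from lysates was run on SDS–PAGE and immunoblotted for fAR, Mnk1/2, peIF4E, cyclin D1 and cleaved PARP. Blots were reprobed for β-actin as loading control.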

LNCaP [24] = experiment: Reduction in Mnk1 protein expression in human LNCAP cells at 0.6 uM to 20 uM after 24 hrs by SDS-PAGE and Western blotting method; format: functional, cell-based
In short: (§4)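 LNCaP cells (RPMI 1640, 10% FBS) exposed 24 h to 0.6–20 μM, DMSO vehicle control; equal protein on SDS–PAGE, immunoblotted for fAR, Mnk1/2, peIF4E, cyclin D1 and cleaved PARP; β-actin reprobe for loading.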

LNCaP [25] = experiment: Reduction in Mnk2 protein expression in human LNCAP cells at 0.6 uM to 20 uM after 24 hrs by SDS-PAGE and Western blotting method; format: functional, cell-based; in short: as §4
LNCaP [26] = experiment: Effect on total eIF4E protein expression in human LNCAP cells at 0.6 uM to 20 uM after 24 hrs by SDS-PAGE and Western blotting method; format: functional, cell-based
LNCaP [27] = experiment: Induction of apoptosis in human LNCAP cells assessed as reduction in cyclin D1 levels at 0.6 uM to 20 uM after 24 hrs by SDS-PAGE and Western blotting method; format: functional, cell-based; in short: as §4
PC-3 = experiment: Inhibition of cell migration of human PC3 cells at 5 uM after 24 hrs by wound healing assay; format: functional, cell-based
In short: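 Cells (5 × 10⁵ per well) grown to confluence, monolayer scratched at time zero, then exposed to 5 μM for 24 h; initial and final wounds photographed at 100×.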

LNCaP [28] = experiment: Induction of apoptosis in human LNCAP cells assessed as increase in c-PARP formation at 0.6 uM to 20 uM after 24 hrs by SDS-PAGE and Western blotting method; format: functional, cell-based; in short: as §4
[29] = biological target: T1, Androgen receptor (Homo sapiens) (UniProt P10275); settings: LNCaP, at 10 µM
T1 sequence (whole entry): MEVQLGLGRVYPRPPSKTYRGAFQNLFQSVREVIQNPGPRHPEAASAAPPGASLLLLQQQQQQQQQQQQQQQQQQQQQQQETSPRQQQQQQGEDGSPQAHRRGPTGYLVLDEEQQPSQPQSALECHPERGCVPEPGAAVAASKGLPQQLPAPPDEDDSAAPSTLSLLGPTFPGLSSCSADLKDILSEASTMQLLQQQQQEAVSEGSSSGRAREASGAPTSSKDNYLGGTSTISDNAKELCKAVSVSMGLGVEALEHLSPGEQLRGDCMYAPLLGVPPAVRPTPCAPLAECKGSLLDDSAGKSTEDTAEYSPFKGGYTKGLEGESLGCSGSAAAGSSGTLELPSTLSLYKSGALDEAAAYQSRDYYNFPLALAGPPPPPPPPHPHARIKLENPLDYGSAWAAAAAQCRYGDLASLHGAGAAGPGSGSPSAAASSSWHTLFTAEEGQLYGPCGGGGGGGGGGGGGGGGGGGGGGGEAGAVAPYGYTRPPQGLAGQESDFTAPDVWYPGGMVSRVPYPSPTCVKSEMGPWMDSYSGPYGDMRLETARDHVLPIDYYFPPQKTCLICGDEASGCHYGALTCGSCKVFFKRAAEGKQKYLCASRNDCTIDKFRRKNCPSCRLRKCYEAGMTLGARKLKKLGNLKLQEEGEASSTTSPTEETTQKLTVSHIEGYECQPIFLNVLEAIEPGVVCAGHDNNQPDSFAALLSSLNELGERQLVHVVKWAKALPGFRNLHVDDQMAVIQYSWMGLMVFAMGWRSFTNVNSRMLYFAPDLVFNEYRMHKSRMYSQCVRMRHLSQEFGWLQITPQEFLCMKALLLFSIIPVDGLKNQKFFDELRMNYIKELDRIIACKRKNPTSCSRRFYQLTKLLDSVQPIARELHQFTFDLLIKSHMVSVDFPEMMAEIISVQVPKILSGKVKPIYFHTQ

MCF7 [30] = experiment: Growth inhibition of human MCF7 cells at 10 uM by MTT assay; format: functional; settings: read-out: GI
MDA-MB-231 [31] = experiment: Growth inhibition of human MDA-MB-231 cells at 10 uM by MTT assay; format: functional; settings: read-out: GI
MDA-MB-468 [32] = experiment: Growth inhibition of human MDA-MB-468 cells at 10 uM by MTT assay; format: functional; settings: read-out: GI
[33] = Growth inhibition of human SKBR3 cells at 10 uM by MTT assay; format: functional; settings: SK-BR-3, read-out: GI
MDA-MB-231 [34] = experiment: Antitumor activity against human MDA-MB-231 cells xenografted in SCID mouse assessed as inhibition of tumor growth at 20 mg/kg, ip dosed once daily for 5 days per week for 28 days; format: functional; settings: MDA-MB-231, ip, in the assay text read “athymic nude mouse” for “SCID mouse”, route intraperitoneal, read-out: TGI
In short: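 Athymic nude female mice with subcutaneous MDA-MB-231 tumors (10 × 10⁶ cells; ~100 mm³ at randomization, n = 6/group) dosed ip once daily, 5 days/week for 28 days, in 40% β-cyclodextrin/ddH₂O; vehicle controls. %T/C computed as median tumor volume treated vs control at day 28 × 100. Body weight monitored.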

CC1=C(/C=C/C(C)=C/C=C/C(C)=C\C(=O)Nc2ccccc2)C(C)(C)CCC1n1ccnc1 (stereo not drawn)
1.28 µM: GI50 [6]
1.74 µM: GI50 (MDA-MB-231 [2])
8.91 µM: GI50 [7]
2.69 µM: GI50 (LNCaP [5])
1.9 µM: GI50 (MCF7 [1])
inactive: Activity (MDA-MB-468 [17]) | Activity (MDA-MB-231 [18]) | Activity (MCF7 [19]) | Activity (LNCaP [26])
2.54 µM: GI50 (MDA-MB-468 [3])
active: inhibition (MCF7 [8]) Dose-dependent effect | inhibition (MCF7 [9]) Dose-dependent effect | inhibition (MCF7 [10]) Dose-dependent effect | inhibition (MDA-MB-231 [11]) Dose-dependent effect | inhibition (MDA-MB-231 [12]) Dose-dependent effect | inhibition (MDA-MB-231 [13]) Dose-dependent effect | inhibition (MDA-MB-468 [14]) Dose-dependent effect | inhibition (MDA-MB-468 [15]) Dose-dependent effect | inhibition (MDA-MB-468 [16]) Dose-dependent effect | Activity (MDA-MB-468 [20]) Dose-dependent effect | Activity (MCF7 [21]) Dose-dependent effect | Activity (MDA-MB-231 [22]) Dose-dependent effect | inhibition (LNCaP [23]) Dose-dependent effect | inhibition (LNCaP [24]) Dose-dependent effect | inhibition (LNCaP [25]) Dose-dependent effect | Activity (LNCaP [27]) | inhibition (PC-3) | Activity (LNCaP [28]) | inhibition [29]
1.73 µM: GI50 [4]

COc1cccc(C2=CCC(C)(C)C(/C=C/C(C)=C/C=C/C(C)=C\C(=O)NCc3ccc(O)cc3)=C2C)c1
≥ 40%: inhibition of growth at 10 µM (MCF7 [30]) | inhibition of growth at 10 µM (MDA-MB-231 [31]) | inhibition of growth at 10 µM (MDA-MB-468 [32]) | inhibition of growth at 10 µM [33]

CC1=C(/C=C/C(C)=C/C=C/C(C)=C\C(=O)NCc2ccc(O)cc2)C(C)(C)CC=C1c1cccnc1
≥ 40%: inhibition of growth at 10 µM (MCF7 [30]) | inhibition of growth at 10 µM (MDA-MB-231 [31]) | inhibition of growth at 10 µM (MDA-MB-468 [32]) | inhibition of growth at 10 µM [33]

COc1cccc(C2=CCC(C)(C)C(/C=C/C(C)=C/C=C/C(C)=C\C(=O)NCCc3ccc(O)cc3)=C2C)c1
≥ 40%: inhibition of growth at 10 µM (MCF7 [30]) | inhibition of growth at 10 µM (MDA-MB-231 [31]) | inhibition of growth at 10 µM (MDA-MB-468 [32]) | inhibition of growth at 10 µM [33]

CC1=C(/C=C/C(C)=C/C=C/C(C)=C/C(=O)Nc2ccc(F)cc2)C(C)(C)CCC1n1ccnc1 (stereo not drawn)
97%: inhibition in vivo at 20 mg/kg (MDA-MB-231 [34])

Source: ChEMBL document CHEMBL3414559, “Novel C-4 heteroaryl 13-cis-retinamide Mnk/AR degrading agents inhibit cell proliferation and migration and induce apoptosis in human breast and prostate cancer cells and suppress growth of MDA-MB-231 human breast and CWR22Rv1 human prostate tumor xenografts in mice” (J Med Chem, 2015)
